Data taken from ChEMBL document CHEMBL3351601, “2-(4-Chlorobenzyl)-6-arylimidazo[2,1-b][1,3,4]thiadiazoles: synthesis, cytotoxic activity and mechanism of action” (Eur J Med Chem, 2014).
pIC50: −log10 of the molar value.

Each molecule was assayed on HeLa (assay: Cytotoxicity against human HeLa cells after 72 hrs by Coulter counting method). Conditions: not given.
Format: functional, cell-based
In short: (§1)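 (5–7.5) × 10⁴ tumour cells per well with test compound. Proliferation ran 48 h for L1210 and 72 h for CEM and HeLa, at 37 °C in humidified CO₂. Cells counted in a Coulter counter. IC50 taken as the concentration that inhibited cell proliferation by 50%.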

SMILES | pIC50
Cc1ccc(-c2cn3nc(Cc4ccc(Cl)cc4)sc3n2)cc1 | < 3.60
O=[N+]([O-])c1ccc(-c2nc3sc(Cc4ccc(Cl)cc4)nn3c2Br)cc1 | < 3.60
Clc1ccc(Cc2nn3cc(-c4ccccc4)nc3s2)cc1 | < 3.60
O=Cc1c(-c2ccc(Cl)cc2)nc2sc(Cc3ccc(Cl)cc3)nn12 | 4.80
O=Cc1c(-c2ccc(Br)cc2)nc2sc(Cc3ccc(Cl)cc3)nn12 | 5.38
N#CSc1c(-c2ccc(Cl)cc2Cl)nc2sc(Cc3ccc(Cl)cc3)nn12 | 4.74
N#CSc1c(-c2cc3ccccc3oc2=O)nc2sc(Cc3ccc(Cl)cc3)nn12 | 6.00
Fc1ccc(-c2nc3sc(Cc4ccc(Cl)cc4)nn3c2Br)cc1 | < 3.60
O=c1oc2ccccc2cc1-c1cn2nc(Cc3ccc(Cl)cc3)sc2n1 | < 5.00
COc1ccc(-c2cn3nc(Cc4ccc(Cl)cc4)sc3n2)cc1 | < 3.60
Clc1ccc(Cc2nn3cc(-c4ccc(Cl)cc4)nc3s2)cc1 | 4.02
O=Cc1c(-c2ccccc2)nc2sc(Cc3ccc(Cl)cc3)nn12 | 4.35
N#CSc1c(-c2ccc(Cl)cc2)nc2sc(Cc3ccc(Cl)cc3)nn12 | 4.70
O=Cc1c(-c2ccc([N+](=O)[O-])cc2)nc2sc(Cc3ccc(Cl)cc3)nn12 | 4.77
N#CSc1c(-c2ccc(Br)cc2)nc2sc(Cc3ccc(Cl)cc3)nn12 | 4.66
COc1ccc(-c2nc3sc(Cc4ccc(Cl)cc4)nn3c2Br)cc1 | 4.18
N#CSc1c(-c2ccccc2)nc2sc(Cc3ccc(Cl)cc3)nn12 | 4.92
Cc1ccc(-c2nc3sc(Cc4ccc(Cl)cc4)nn3c2Br)cc1 | < 3.60

SMILES | pIC50
c1ccc([C@H]2CN3CCSC3=N2)cc1 [LEVAMISOLE] | 3.60
Clc1ccc(Cc2nn3c(Br)c(-c4ccccc4)nc3s2)cc1 | < 3.60
Clc1ccc(Cc2nn3c(Br)c(-c4ccc(Cl)cc4)nc3s2)cc1 | < 3.60
N#CSc1c(-c2ccc(F)cc2)nc2sc(Cc3ccc(Cl)cc3)nn12 | 4.70
Clc1ccc(Cc2nn3cc(-c4ccc(Cl)cc4Cl)nc3s2)cc1 | 3.96
Clc1ccc(Cc2nn3c(Br)c(-c4ccc(Cl)cc4Cl)nc3s2)cc1 | 3.93
COc1ccc(-c2nc3sc(Cc4ccc(Cl)cc4)nn3c2SC#N)cc1 | 5.05
O=Cc1c(-c2ccc(F)cc2)nc2sc(Cc3ccc(Cl)cc3)nn12 | 4.70
Cc1ccc(-c2nc3sc(Cc4ccc(Cl)cc4)nn3c2SC#N)cc1 | 4.66
COc1ccc(-c2nc3sc(Cc4ccc(Cl)cc4)nn3c2C=O)cc1 | 5.22
Fc1ccc(-c2cn3nc(Cc4ccc(Cl)cc4)sc3n2)cc1 | < 3.60
Clc1ccc(Cc2nn3c(Br)c(-c4ccc(Br)cc4)nc3s2)cc1 | 3.73
N#CSc1c(-c2ccc([N+](=O)[O-])cc2)nc2sc(Cc3ccc(Cl)cc3)nn12 | 4.80
Clc1ccc(Cc2nn3cc(-c4ccc(Br)cc4)nc3s2)cc1 | < 3.60
O=c1oc2ccccc2cc1-c1nc2sc(Cc3ccc(Cl)cc3)nn2c1Br | 5.35
O=Cc1c(-c2ccc(Cl)cc2Cl)nc2sc(Cc3ccc(Cl)cc3)nn12 | 4.19
O=[N+]([O-])c1ccc(-c2cn3nc(Cc4ccc(Cl)cc4)sc3n2)cc1 | < 3.60
Cc1ccc(-c2nc3sc(Cc4ccc(Cl)cc4)nn3c2C=O)cc1 | 4.68

What follows are molecules tested on CCRF-CEM (assay: Cytotoxicity against human CEM cells after 72 hrs by Coulter counting method). Conditions: not given.
Format: cell-based
In short: as §1

SMILES | pIC50
Cc1ccc(-c2cn3nc(Cc4ccc(Cl)cc4)sc3n2)cc1 | < 3.60
O=[N+]([O-])c1ccc(-c2nc3sc(Cc4ccc(Cl)cc4)nn3c2Br)cc1 | 4.14
Clc1ccc(Cc2nn3cc(-c4ccccc4)nc3s2)cc1 | < 3.60
O=Cc1c(-c2ccc(Cl)cc2)nc2sc(Cc3ccc(Cl)cc3)nn12 | 5.24
O=Cc1c(-c2ccc(Br)cc2)nc2sc(Cc3ccc(Cl)cc3)nn12 | 5.40
N#CSc1c(-c2ccc(Cl)cc2Cl)nc2sc(Cc3ccc(Cl)cc3)nn12 | 4.34
N#CSc1c(-c2cc3ccccc3oc2=O)nc2sc(Cc3ccc(Cl)cc3)nn12 | 5.85
Fc1ccc(-c2nc3sc(Cc4ccc(Cl)cc4)nn3c2Br)cc1 | < 3.60
O=c1oc2ccccc2cc1-c1cn2nc(Cc3ccc(Cl)cc3)sc2n1 | < 5.00
COc1ccc(-c2cn3nc(Cc4ccc(Cl)cc4)sc3n2)cc1 | < 3.60
Clc1ccc(Cc2nn3cc(-c4ccc(Cl)cc4)nc3s2)cc1 | < 3.60
O=Cc1c(-c2ccccc2)nc2sc(Cc3ccc(Cl)cc3)nn12 | 4.66
N#CSc1c(-c2ccc(Cl)cc2)nc2sc(Cc3ccc(Cl)cc3)nn12 | 4.52
O=Cc1c(-c2ccc([N+](=O)[O-])cc2)nc2sc(Cc3ccc(Cl)cc3)nn12 | 4.89
N#CSc1c(-c2ccc(Br)cc2)nc2sc(Cc3ccc(Cl)cc3)nn12 | 4.21
COc1ccc(-c2nc3sc(Cc4ccc(Cl)cc4)nn3c2Br)cc1 | 4.24
N#CSc1c(-c2ccccc2)nc2sc(Cc3ccc(Cl)cc3)nn12 | 4.85
Cc1ccc(-c2nc3sc(Cc4ccc(Cl)cc4)nn3c2Br)cc1 | < 3.60
c1ccc([C@H]2CN3CCSC3=N2)cc1 [LEVAMISOLE] | < 3.60

SMILES | pIC50
Clc1ccc(Cc2nn3c(Br)c(-c4ccccc4)nc3s2)cc1 | < 3.60
Clc1ccc(Cc2nn3c(Br)c(-c4ccc(Cl)cc4)nc3s2)cc1 | < 3.60
N#CSc1c(-c2ccc(F)cc2)nc2sc(Cc3ccc(Cl)cc3)nn12 | 4.62
Clc1ccc(Cc2nn3cc(-c4ccc(Cl)cc4Cl)nc3s2)cc1 | < 3.60
Clc1ccc(Cc2nn3c(Br)c(-c4ccc(Cl)cc4Cl)nc3s2)cc1 | 3.97
COc1ccc(-c2nc3sc(Cc4ccc(Cl)cc4)nn3c2SC#N)cc1 | 5.00
O=Cc1c(-c2ccc(F)cc2)nc2sc(Cc3ccc(Cl)cc3)nn12 | 4.77
Cc1ccc(-c2nc3sc(Cc4ccc(Cl)cc4)nn3c2SC#N)cc1 | 4.66
COc1ccc(-c2nc3sc(Cc4ccc(Cl)cc4)nn3c2C=O)cc1 | 5.42
Fc1ccc(-c2cn3nc(Cc4ccc(Cl)cc4)sc3n2)cc1 | < 3.60
N[C@@H](Cc1ccc(N(CCCl)CCCl)cc1)C(=O)O [MELPHALAN] | 5.85
Clc1ccc(Cc2nn3c(Br)c(-c4ccc(Br)cc4)nc3s2)cc1 | 3.62
N#CSc1c(-c2ccc([N+](=O)[O-])cc2)nc2sc(Cc3ccc(Cl)cc3)nn12 | 4.70
Clc1ccc(Cc2nn3cc(-c4ccc(Br)cc4)nc3s2)cc1 | < 3.60
O=c1oc2ccccc2cc1-c1nc2sc(Cc3ccc(Cl)cc3)nn2c1Br | 5.43
O=Cc1c(-c2ccc(Cl)cc2Cl)nc2sc(Cc3ccc(Cl)cc3)nn12 | 4.10
O=[N+]([O-])c1ccc(-c2cn3nc(Cc4ccc(Cl)cc4)sc3n2)cc1 | < 3.60
Cc1ccc(-c2nc3sc(Cc4ccc(Cl)cc4)nn3c2C=O)cc1 | 4.77

The molecules below were run on REH (assay: Cytotoxicity against human REH cells after 48 to 72 hrs). Conditions: not given.
Format: functional, cell-based
In short: (§2)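 REH and K562 cells at 0.5 × 10⁵ cells/ml, given 0–10 μM compound, with a DMSO vehicle control. Read at 48 and 72 h by trypan blue dye exclusion (cells precultured 24 h before dosing) and by MTT. Three independent experiments, MTT in duplicate.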

SMILES | pIC50
N#CSc1c(-c2cc3ccccc3oc2=O)nc2sc(Cc3ccc(Cl)cc3)nn12 | 5.21

These molecules were tested on L1210 (assay: Cytotoxicity against mouse L1210 cells after 48 hrs by Coulter counting method). Conditions: L1210, 48 h.
Format: functional, cell-based
In short: as §1

SMILES | pIC50
Cc1ccc(-c2cn3nc(Cc4ccc(Cl)cc4)sc3n2)cc1 | < 3.60
O=[N+]([O-])c1ccc(-c2nc3sc(Cc4ccc(Cl)cc4)nn3c2Br)cc1 | 4.03
Clc1ccc(Cc2nn3cc(-c4ccccc4)nc3s2)cc1 | < 3.60
O=Cc1c(-c2ccc(Cl)cc2)nc2sc(Cc3ccc(Cl)cc3)nn12 | 4.82
O=Cc1c(-c2ccc(Br)cc2)nc2sc(Cc3ccc(Cl)cc3)nn12 | 5.34
N#CSc1c(-c2ccc(Cl)cc2Cl)nc2sc(Cc3ccc(Cl)cc3)nn12 | 4.31
N#CSc1c(-c2cc3ccccc3oc2=O)nc2sc(Cc3ccc(Cl)cc3)nn12 | 5.89
Fc1ccc(-c2nc3sc(Cc4ccc(Cl)cc4)nn3c2Br)cc1 | < 3.60
O=c1oc2ccccc2cc1-c1cn2nc(Cc3ccc(Cl)cc3)sc2n1 | < 5.00
COc1ccc(-c2cn3nc(Cc4ccc(Cl)cc4)sc3n2)cc1 | 4.42
Clc1ccc(Cc2nn3cc(-c4ccc(Cl)cc4)nc3s2)cc1 | < 3.60
O=Cc1c(-c2ccccc2)nc2sc(Cc3ccc(Cl)cc3)nn12 | 4.70
N#CSc1c(-c2ccc(Cl)cc2)nc2sc(Cc3ccc(Cl)cc3)nn12 | 4.31
O=Cc1c(-c2ccc([N+](=O)[O-])cc2)nc2sc(Cc3ccc(Cl)cc3)nn12 | 4.82
N#CSc1c(-c2ccc(Br)cc2)nc2sc(Cc3ccc(Cl)cc3)nn12 | 4.09
COc1ccc(-c2nc3sc(Cc4ccc(Cl)cc4)nn3c2Br)cc1 | 4.20
N#CSc1c(-c2ccccc2)nc2sc(Cc3ccc(Cl)cc3)nn12 | 4.62
Cc1ccc(-c2nc3sc(Cc4ccc(Cl)cc4)nn3c2Br)cc1 | < 3.60

SMILES | pIC50
c1ccc([C@H]2CN3CCSC3=N2)cc1 [LEVAMISOLE] | 3.69
Clc1ccc(Cc2nn3c(Br)c(-c4ccccc4)nc3s2)cc1 | < 3.60
Clc1ccc(Cc2nn3c(Br)c(-c4ccc(Cl)cc4)nc3s2)cc1 | < 3.60
N#CSc1c(-c2ccc(F)cc2)nc2sc(Cc3ccc(Cl)cc3)nn12 | 4.64
Clc1ccc(Cc2nn3cc(-c4ccc(Cl)cc4Cl)nc3s2)cc1 | 3.61
Clc1ccc(Cc2nn3c(Br)c(-c4ccc(Cl)cc4Cl)nc3s2)cc1 | 4.51
COc1ccc(-c2nc3sc(Cc4ccc(Cl)cc4)nn3c2SC#N)cc1 | 4.80
O=Cc1c(-c2ccc(F)cc2)nc2sc(Cc3ccc(Cl)cc3)nn12 | 4.70
Cc1ccc(-c2nc3sc(Cc4ccc(Cl)cc4)nn3c2SC#N)cc1 | 4.49
COc1ccc(-c2nc3sc(Cc4ccc(Cl)cc4)nn3c2C=O)cc1 | 5.28
Fc1ccc(-c2cn3nc(Cc4ccc(Cl)cc4)sc3n2)cc1 | < 3.60
Clc1ccc(Cc2nn3c(Br)c(-c4ccc(Br)cc4)nc3s2)cc1 | < 3.60
N#CSc1c(-c2ccc([N+](=O)[O-])cc2)nc2sc(Cc3ccc(Cl)cc3)nn12 | 4.30
Clc1ccc(Cc2nn3cc(-c4ccc(Br)cc4)nc3s2)cc1 | < 3.60
O=c1oc2ccccc2cc1-c1nc2sc(Cc3ccc(Cl)cc3)nn2c1Br | 5.28
O=Cc1c(-c2ccc(Cl)cc2Cl)nc2sc(Cc3ccc(Cl)cc3)nn12 | 4.09
O=[N+]([O-])c1ccc(-c2cn3nc(Cc4ccc(Cl)cc4)sc3n2)cc1 | 3.67
Cc1ccc(-c2nc3sc(Cc4ccc(Cl)cc4)nn3c2C=O)cc1 | 4.64

Each molecule was assayed on K562 (assay: Cytotoxicity against human K562 cells after 48 to 72 hrs). Conditions: not given.
Format: functional, cell-based
In short: as §2

SMILES | pIC50
N#CSc1c(-c2cc3ccccc3oc2=O)nc2sc(Cc3ccc(Cl)cc3)nn12 | 5.51
